According to PMC6404779 (Nature medicine, 2018):

Columns and labels:
[1] = test system: WT RAS/RAF (primary keratinocytes); test: p-ERK Western blot, 1 hr drug treatment; type: cell-based; conditions: Keratinocyte, read-out: IC50 for p-ERK in keratinocytes
How it was run: (§1)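 SK-MEL-2 (RPMI, 10% FBS) or primary keratinocytes (Dermal Cell Basal Medium + keratinocyte growth kit) were exposed 1 hr to 0–30,000 nM compound (nine points, 10 to 30,000 nM). Lysates were Western blotted, and p-ERK/total ERK was quantified by densitometry and normalized to untreated cells. IC50 is the concentration giving 50% inhibition on the response curve; n=4, mean±s.d.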

[2] = PLX8394 concentration in tumor samples; type: in vivo, Mice; conditions: single dose of 50mg/kg (i.p.), A375 xenograft tumor tissue
How it was run: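 Melanoma xenograft tumours were collected at several time points after a single 50 mg/kg dose. Fresh tissue (50–150 mg) was snap-frozen in an ethanol–dry ice bath, homogenised and protein-precipitated. Samples were quantified by LC-MS/MS with an internal standard and a 15–50000 ng/mL calibration range. Standards were made by spiking untreated homogenate, and QC samples spanned the range.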

[3] = test system: BRAF K601E CRC PDX tumors; test: Colorectal cancer PDX model; type: in vivo, NSG mice; conditions: vemurafenib 75mg/kg BID, PLX8394 50mg/kg BID
BRAF V600E monomers = test: ERK signaling in SKBR3 cells ectopically expressing RAF proteins; type: cell-based; conditions: 1hr
How it was run: (§2)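 SKBR3 cells (DMEM/F12 + 10% FBS) were transfected the day after seeding (Lipofectamine 2000, DNA:lipid 1:3) with plasmids for the indicated RAF proteins or empty pcDNA3. After 24 h, RAF-transfected cells got 1 uM lapatinib to suppress endogenous RAF activity; vector cells got DMSO. Test compound was then added at increasing doses for 1 hr. Protein expression and phosphorylation were read by Western blot; 3–4 independent repeats.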

[4] = test system: Class 2 BRAF mutants (SK-MEL-239 C4, SK-MEL-246, JVM-3, and 22RV1); test: ERK signaling in a panel of cell lines, 1 hour; type: cell-based
[5] = test system: p61 BRAF V600E homodimers (SK-MEL-239 C4); test: p-ERK Western blot, 1 hr drug treatment; type: cell-based
How it was run: (§3)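 SK-MEL-239 and SK-MEL-239 C4 cells (DMEM, glutamine, antibiotics, 10% FBS) were exposed 1 hr to 0–30,000 nM test compound (0,10,30,100,300,1000,3000,10,000, 30,000 nM). Whole-cell lysates were Western blotted, and p-ERK/total ERK was quantified by densitometry and normalized to untreated cells. IC75 is the concentration giving 75% inhibition on the response curve; 4 independent repeats, mean±s.d.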

[6] = target: RAS-dependent full length BRAF/BRAF dimers (Homo sapiens, UniProt P15056); test: RAF dimer immunoprecipitation in 293H; type: cell-based
Sequence of RAS-dependent full length BRAF/BRAF dimers (P15056 whole entry): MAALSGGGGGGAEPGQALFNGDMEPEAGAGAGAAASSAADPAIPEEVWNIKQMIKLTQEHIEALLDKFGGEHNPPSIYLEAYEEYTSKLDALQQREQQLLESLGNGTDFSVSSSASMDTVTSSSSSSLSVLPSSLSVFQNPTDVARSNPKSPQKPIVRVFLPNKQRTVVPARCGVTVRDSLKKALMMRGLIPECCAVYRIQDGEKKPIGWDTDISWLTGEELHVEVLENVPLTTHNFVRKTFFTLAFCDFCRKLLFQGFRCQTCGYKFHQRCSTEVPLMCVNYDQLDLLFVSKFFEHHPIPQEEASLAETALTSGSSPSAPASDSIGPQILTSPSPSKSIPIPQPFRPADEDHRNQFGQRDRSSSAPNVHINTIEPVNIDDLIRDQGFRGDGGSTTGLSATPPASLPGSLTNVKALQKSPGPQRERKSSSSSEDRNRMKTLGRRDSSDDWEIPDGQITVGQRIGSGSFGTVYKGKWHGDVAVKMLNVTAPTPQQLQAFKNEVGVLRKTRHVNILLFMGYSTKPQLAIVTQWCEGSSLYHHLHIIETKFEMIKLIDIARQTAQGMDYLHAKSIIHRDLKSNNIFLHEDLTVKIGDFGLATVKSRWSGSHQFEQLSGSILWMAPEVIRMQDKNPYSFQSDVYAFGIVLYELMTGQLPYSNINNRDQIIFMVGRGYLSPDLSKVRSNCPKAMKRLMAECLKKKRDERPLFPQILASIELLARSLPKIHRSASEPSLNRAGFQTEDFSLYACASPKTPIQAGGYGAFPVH

[7] = target: RAS-dependent full length CRAF dimers (Homo sapiens, UniProt P04049); test: RAF dimer immunoprecipitation in 293H; type: cell-based; conditions: concentrations as high as 10uM
Sequence of RAS-dependent full length CRAF dimers (P04049 whole entry): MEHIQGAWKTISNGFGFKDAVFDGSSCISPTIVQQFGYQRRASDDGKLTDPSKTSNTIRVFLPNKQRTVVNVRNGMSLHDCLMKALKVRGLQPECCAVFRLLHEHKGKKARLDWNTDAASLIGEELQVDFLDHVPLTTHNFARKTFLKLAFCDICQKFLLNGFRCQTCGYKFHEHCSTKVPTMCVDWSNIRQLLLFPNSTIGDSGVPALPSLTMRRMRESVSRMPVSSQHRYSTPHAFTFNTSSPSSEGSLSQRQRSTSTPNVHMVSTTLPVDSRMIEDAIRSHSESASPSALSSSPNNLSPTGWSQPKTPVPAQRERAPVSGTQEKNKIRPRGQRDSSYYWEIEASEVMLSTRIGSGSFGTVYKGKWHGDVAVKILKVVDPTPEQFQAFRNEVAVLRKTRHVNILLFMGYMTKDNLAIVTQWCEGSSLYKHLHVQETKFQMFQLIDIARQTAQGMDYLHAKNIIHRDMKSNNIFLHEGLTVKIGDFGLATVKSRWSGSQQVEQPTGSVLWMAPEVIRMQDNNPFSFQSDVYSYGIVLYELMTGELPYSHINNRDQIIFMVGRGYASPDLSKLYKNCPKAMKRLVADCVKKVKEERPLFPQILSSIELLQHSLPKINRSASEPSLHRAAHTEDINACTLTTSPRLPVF
Sequence of RAS-dependent full length CRAF dimers (P04049 whole entry): as above
How it was run: (§4)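 293H cells with inducible NRAS Q61K co-expressed V5- and FLAG-tagged pairs: BRAF/BRAF, p61 BRAF/p61 BRAF, CRAF-V5/BRAF-FLAG, catC-V5/p61 BRAF-FLAG, CRAF/CRAF or catC/catC. Cells were exposed 1 hr to increasing test compound concentrations, and lysates were immunoprecipitated with anti-V5 agarose. Blots were probed with anti-V5/anti-FLAG. Pulled-down tagged proteins were quantified by densitometry, normalized to untreated cells and plotted as response curves; 3 independent repeats.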

CRAF knockout MEF cells = test: p-MEK/p-ERK in RAF knockout MEF cells; type: cell-based, Mouse; conditions: 1hr
How it was run: (§5)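 Wild-type control MEFs and ARAF, BRAF or CRAF knockout MEFs (from a conditional RAF knockout line) were exposed 1 hr to increasing test compound concentrations. Western blot measured p-MEK, MEK, p-ERK and ERK. p-MEK/MEK and p-ERK/ERK were quantified by densitometry, normalized to untreated cells and plotted as response curves (mean±s.d.). Cellular experiments were repeated at least three times.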

[8] = test system: BRAF V600E monomers (SK-MEL-239); test: p-ERK Western blot, 1 hr drug treatment; type: cell-based; conditions: p-ERK/total ERK by densitometry, calculated from the curves in Figure 1
How it was run: as §3

[9] = test system: NRAS Q61R activation of WT RAF dimers (SK-MEL-2); test: p-ERK Western blot, 1 hr drug treatment; type: cell-based; conditions: Homo sapiens, SK-MEL-2, read-out: IC50 for p-ERK in SK-MEL-2 cells
How it was run: as §1

BRAF/CRAF dimers = BRAF/CRAF dimers (Homo sapiens, UniProt P04049); test: RAF dimer immunoprecipitation in 293H; type: cell-based
Sequence of BRAF/CRAF dimers (P04049 whole entry): as above
How it was run: as §4

ARAF knockout MEF cells = test: p-MEK/p-ERK in RAF knockout MEF cells; type: cell-based, Mouse; conditions: 1hr
How it was run: as §5

[10] = test system: RAS-independent truncated CRAF (Cat C) homodimers; test: RAF dimer immunoprecipitation in 293H; type: cell-based; conditions: concentrations as high as 10uM
How it was run: as §4

BRAF G466V PDX tumors = test: Colorectal cancer PDX model; type: in vivo, NSG mice; conditions: Cetuximab 50 mg/kg IP twice weekly, vemurafenib 75 mg/kg BID, PLX8394 50 mg/kg BID
[11] = test system: RAF-null MEFs expressing CRAF; test: ERK signaling in RAF-null MEFs expressing one RAF isoform; type: cell-based, Mouse; conditions: 1hr
How it was run: (§6)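 RAF-less MEFs came from Araflox/lox;Braflox/lox;Craflox/lox;RERT ert/ert MEFs. Doxycycline-inducible wild-type ARAF, BRAF or CRAF was transduced retrovirally without 4-OHT and selected with puromycin/hygromycin. Cells were then infected with Adeno-Cre (MOI 100) and cultured in 1 uM 4-OHT plus 50 ng/ml doxycycline. GFP-positive cells were sorted after 2 weeks. Loss of endogenous RAF and induced expression were confirmed by genomic PCR and Western blot.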

[12] = test system: activated CRAF homodimers; test: ERK signaling in SKBR3 cells ectopically expressing RAF proteins; type: cell-based; conditions: 1hr
How it was run: as §2

[13] = test system: RAF-null MEFs expressing ARAF; test: ERK signaling in RAF-null MEFs expressing one RAF isoform; type: cell-based, Mouse; conditions: 1hr
How it was run: as §6

[14] = test system: HeLa cells (WT RAS and RAF) with CRAF overexpression; test: ERK signaling in HeLa cells stably expressing RAF; type: cell-based; conditions: 1hr
[15] = test system: RAS-dependent ARAF homo-or heterodimers; test: RAF dimer immunoprecipitation in 293H; type: cell-based; conditions: 1hr
A375 Xenograft tumors = test: ERK pathway inhibition in A375 xenograft tumors after a single dose; type: in vivo, Mice; conditions: single dose of 50mg/kg
[16] = test system: Class 3 mutants (H508 and H1666); test: ERK signaling in a panel of cell lines, 1 hour; type: cell-based

Compound: O=C(c1c(F)ccc(NS(=O)(=O)N2CC[C@@H](F)C2)c1F)c1c[nH]c2ncc(-c3cnc(C4CC4)nc3)cc12 [PLX8394]
- IC50 [1]: > 20000 nM
- time of highest drug concentrations in melanoma xenografts [2]: 7 h
- tumor growth response, single RAF inhibitor [3]: partially inhibited
- doses required to inhibit BRAF V600E monomers (BRAF V600E monomers): 30 to 100 nM
- concentrations inhibiting ERK signaling in cells expressing Class 2 BRAF mutants [4]: 100 to 1000 nM
- IC75 of p-ERK in SK-MEL-239 C4 ([5]; 1 hr, p-ERK/total ERK by densitometry, calculated from the curves in Figure 1): 158 nM
- concentration that inhibits p61 dimers ([5]; SK-MEL-239 C4, 1 hr): 100~300 nM
- IC50 [6]: 100 to 300 nM
- time to reduction in BRAF-containing dimers after drug treatment ([6]; 1uM, 293H cells): ≤ 15 min
- effect on full length CRAF dimer levels [7]: no effect
- effect on ERK signaling, CRAF-knockout (CRAF knockout MEF cells): inhibited signaling
- IC75 of p-ERK in SK-MEL-239 [8]: 39 nM
- IC50 [9]: > 20000 nM
- IC50 (BRAF/CRAF dimers): 100 to 300 nM
- effect on ERK signaling, ARAF knockout (ARAF knockout MEF cells): minimal effects
- effect on truncated CRAF (Cat C) homodimer levels [10]: no effect
- response of ERK signaling and tumor growth (BRAF G466V PDX tumors): insensitive
- effect on ERK signaling, cells expressing only CRAF [11]: activated
- effect on ERK signaling in cells with activated CRAF homodimers [12]: activated ERK signaling
- effect on ERK signaling, cells expressing only ARAF [13]: activated
- effect on ERK signaling, CRAF overexpression [14]: activated the pathway
- disruption of ARAF homo- or heterodimers [15]: didn’t disrupt
- time of maximum inhibition of signaling after dosing (A375 Xenograft tumors): 2 to 7 h
- time of return of signaling to baseline (A375 Xenograft tumors): ≤ 24 h
- concentrations inhibiting Class 3 mutants driven signaling [16]: 1 to 10 µM
